Assays:
[1] = Non-compartmental pharmacokinetics; type: in vivo, human
In short: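 Patients took oral drug twice daily, continuously, at 50–500 mg BID. Plasma parent drug and active metabolite M8 were measured by a validated assay. Parameters were derived non-compartmentally on day 1 and reported as geometric mean (SD). Accumulation indices for Cmax and AUC0–8 were compared with theoretical values from D1 half-lives. Dose proportionality was tested on day-1 Cmax and AUC0-inf (95% CI of coefficient including 1).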

[2] = phase 3 maintenance trials ref 25-27; cited from earlier work
[3] = test system: sporadic ovarian cancer; settings: sporadic ovarian cancer ref 43; cited from earlier work
[4] = metabolite M8, geometric mean (SD)

CC1(c2nc3c(C(N)=O)cccc3[nH]2)CCC(=O)N1 (stereo not drawn) [M8]
M8/ABT-888 metabolic ratio, AUC0-inf ([1]; day 1): 0.21 (1.9) | M8/ABT-888 metabolic ratio, Cmax ([1]; day 1): 0.11 (1.8) | theoretical accumulation index ([1]; metabolite M8, from D1 half-lives, geometric mean (SD)): 1.51 (1.25) | accumulation index for AUC0–8 [1, 4]: 1.59 (1.41) | accumulation index for Cmax [1, 4]: 1.51 (1.34)

NC(=O)c1cccc2cn(-c3ccc([C@@H]4CCCNC4)cc3)nc12 [niraparib]
grade 3 or 4 anemia [2]: 25%

CNCc1ccc(-c2[nH]c3cc(F)cc4c3c2CCNC4=O)cc1 [rucaparib]
grade 3 or 4 anemia [2]: 19%

O=C(c1cc(Cc2n[nH]c(=O)c3ccccc23)ccc1F)N1CCN(C(=O)C2CC2)CC1 [olaparib]
patients with objective responses [3]: 24% | grade 3 or 4 anemia [2]: 19%
